Measurements taken from publication PMC6425477 (ACS chemical biology, 2018).

How the values were obtained:
D456 GBM PDX cells [1] = experiment: Cell growth; assay type: cell-based, human
In short: (§1)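 D456 pediatric primary GBM PDX cells and normal human astrocytes were treated in the same manner with test compound (DMSO stock) at 5, 20 and 50 μM for 7 days. Growth was read by cell titer. IC50 came from non-linear regression. D456 and NHA were compared by one-way ANOVA with Dunnett's multiple comparisons.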

[2] = tested on: normal human astrocytes (NHAs); experiment: Cell growth / toxicity in normal human astrocytes; assay type: cell-based; conditions: for growth inhibition of GBM PDX cells compared to NHAs: D456 GBM PDX vs NHAs, 5, 20, 50 μM, 7 days
In short: as §1

[3] = tested on: GBM PDX cell lines, D456, GBM157, and 1016; experiment: 2-NBDG glucose uptake in three GBM PDX cell lines; assay type: cell-based, human; conditions: 50 μM; all cells tested (D456, GBM157, 1016)
In short: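 2-NBDG uptake in D456, GBM157 and 1016 GBM PDX cells, run per the manufacturer's protocol. Test compound (DMSO stock) at 50 μM. Data averaged from 2 experiments with n=3 per group. Compared by one-way ANOVA with Tukey's multiple comparisons.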

D456 GBM PDX cells [4] = experiment: Glucose uptake; assay type: cell-based, human
In short: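 D456 GBM PDX cells were given test compound over a range of concentrations. Glucose uptake was read by 2-NBDG, per the manufacturer's protocol. IC50 for glucose uptake came from a curve-fit model.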

D456 GBM PDX cells [5] = experiment: 2-deoxyglucose; assay type: cell-based, human
GBM PDX cells = experiment: Extracellular flux analysis glycolytic stress test; assay type: cell-based, human; conditions: 50 μM; for increase in ECAR following the addition of oligomycin: 4 hours
In short: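 Glycolysis stress test on a Seahorse XF96 flux analyzer in GBM PDX cells. Cells were glucose-starved with test compound at 50 μM for 4 h, then given glucose, oligomycin and 2-DG in turn. Glycolysis = ECAR after glucose minus basal. Capacity and reserve are derived from ECAR before and after 2-DG and oligomycin. Two experiments, n=6; mean ± sem; Student's t-test versus control.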

GLUT1 = conditions: pharmacological inhibition of GLUT1; cited from earlier work
[6] = dose-response, Supporting Information Figure 3c

| SMILES | inhibition of D456 GBM PDX cell growth (in words) (D456 GBM PDX cells [1]; 5 μM) | toxicity to NHAs [2] | growth inhibition of GBM PDX cells compared to NHAs [2] | inhibition of glucose uptake (2-NBDG) [3] | plateau of glucose uptake inhibition (D456 GBM PDX cells [4]; [6]) [%] | threshold concentration at which glucose uptake inhibition plateaus (D456 GBM PDX cells [4]; [6]) | decrease in glucose uptake (2-DG) (D456 GBM PDX cells [5]) | glucose uptake compared to control (2-DG) (D456 GBM PDX cells [5]) [%] | glycolytic capacity (ECAR before 2-DG minus ECAR after 2-DG) (GBM PDX cells) | glycolytic reserve capacity (ECAR after Oligo minus ECAR before Oligo) (GBM PDX cells) | increase in ECAR following the addition of oligomycin (GBM PDX cells) | ECAR ascribed to glycolysis after injection of glucose (GBM PDX cells; 4 hours glucose starvation before glucose) | IC50 (D456 GBM PDX cells [1]; read-out: IC50 for growth inhibition, D456 GBM PDX cells, 7 days) [µM] | IC50 (D456 GBM PDX cells [4]; read-out: IC50 for glucose uptake, Supporting Information Figure 3c) [µM] | tumor formation capabilities of TICs (GLUT1) | GBM PDX cell growth (in words) (D456 GBM PDX cells [1]; GBM PDX cells, line not given, Supplementary Figure 5b) | inhibition of glucose uptake (in words) (D456 GBM PDX cells [4]; D456 GBM PDX cells, Supporting Information Figures 4 and 5) |
| --- | --- | --- | --- | --- | --- | --- | --- | --- | --- | --- | --- | --- | --- | --- | --- | --- | --- |
| O=C1CC(c2ccc(-c3ccn[nH]3)s2)c2cc(N3CCNC3=O)ccc2N1 (stereo not shown) [SRI-37683] | almost completely inhibited | minimal toxicity | significantly stronger growth inhibition | 40–50% | ~50 | approximately 3 μM | approximately 40% | 60 | decrease | decrease | inhibited an increase in ECAR | significantly inhibited |  |  |  |  |  |
| O=C1CC(c2cccc3[nH]ccc23)c2ccc(NC(=O)c3cccnc3)cc2N1 (stereo not shown) [SRI-37684] |  | minimal toxicity | significantly stronger growth inhibition | 40–50% |  |  | ~50% | 50 | decrease | decrease | inhibited an increase in ECAR |  | 8.6 | 33 |  |  |  |
| O=C(Oc1cccc(F)c1OC(=O)c1cccc(O)c1)c1cccc(O)c1 [WZB117, 2-Fluoro-6-(m-hydroxybenzoyloxy) Phenyl m-Hydroxybenzoate] |  |  |  |  |  |  |  |  |  |  |  |  |  |  | decrease the tumor formation capabilities of TICs |  |  |
| O=c1c(-c2ccc(O)cc2)coc2cc(O)cc(O)c12 [genistein, reference compound] |  |  |  |  |  |  |  |  |  |  |  |  |  |  |  | did reduce GBM PDX cell growth | inhibited glucose uptake |
